Results reported in ChEMBL document CHEMBL1126160, “Synthesis and structure-activity relationships of 7-diazabicycloalkylquinolones, including danofloxacin, a new quinolone antibacterial agent for veterinary medicine” (J Med Chem, 1992).
Converted amounts (≈) assume the structure as drawn.

Legend:
Format in all cases: functional
[1] = system: Actinobacillus pleuropneumoniae; assay: In vitro antibacterial activity against anaerobically grown Actinobacillus pleuropneumoniae ([…])
Method in brief: (§1)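 Agar dilution MICs. Anaerobic strains were tested on tryptose agar with 5% bovine blood and incubated 48 h at 39 °C in an anaerobe chamber under N2/CO2/H2 (80:10:10).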

Trueperella pyogenes = assay: In vitro antibacterial activity against anaerobically grown Actinomyces pyogenes (14D002); method in brief: as §1
Phocaeicola vulgatus = assay: In vitro antibacterial activity against anaerobically grown Bacteroides vulgatus (78D029); method in brief: as §1
[2] = system: Bordetella bronchiseptica; assay: In vitro antibacterial activity against aerobically grown Bordetella bronchiseptica (73A009)
Method in brief: (§2)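 Agar dilution MICs. Aerobic strains were tested on brain heart infusion agar and incubated aerobically at 37 °C for 18–20 h.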

Escherichia coli [3] = assay: In vivo protective dose was evaluated against Escherichia coli (51A266) in mouse(sc); details: read-out: PD50
Method in brief: (§3)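 Female CF-1 mice (15 g), groups of 10, challenged ip with 0.5 mL bacterial suspension (P. multocida 59A006 or E. coli 51A266 at 3.0 × 10^8 cfu/mL; S. choleraesuis 58B010 at 8.5 × 10^2 cfu/mL). Drug given sc or po at 30 min, 4 h and 24 h after challenge; survival recorded at 96 h; PD50 by probit analysis.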

Escherichia coli [4] = assay: In vitro antibacterial activity against aerobically grown Escherichia coli (51A538); method in brief: as §2
Escherichia coli [5] = assay: Escherichia coli DNA cleavage endpoint value which is the minimum amount required (in micro g/mL) to induce detectable cleavage of supercoiled pBR322 substrate to linear form (gyrase); details: read-out: MIC
Method in brief: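 DNA gyrase A and B subunits were purified from E. coli overproducers. About 2 units of holoenzyme were incubated with pBR322 in Tris-HCl pH 7.5 containing MgCl2, spermidine, DTT, 0.2 mM ATP, BSA and tRNA. Drug was added as 2-fold serial dilutions, and reactions ran for 60 min at 25 °C. Reactions were stopped with SDS and proteinase K, then run on agarose and stained with ethidium. The endpoint was the lowest concentration giving detectable linear DNA.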

[6] = In vitro antibacterial activity against Aerobically grown Pasteurella haemolytica (59B018); details: Mannheimia haemolytica; method in brief: as §2
Pasteurella multocida [7] = assay: In vitro antibacterial activity against aerobically grown Pasteurella multocida (59A006); method in brief: as §2
Pasteurella multocida [8] = assay: In vivo protective dose was evaluated against Pasteurella multocida (59A006) in mouse(sc); details: read-out: PD50; method in brief: as §3
Salmonella enterica = assay: In vitro antibacterial activity against aerobically grown Salmonella choleraesuis (58B015)
Staphylococcus aureus = assay: In vitro antibacterial activity against aerobically grown Staphylococcus aureus (54B004); method in brief: as §2
[9] = In vitro evaluation for antibacterial activity against anaerobically grown Treponema hyodysenteriae (94A007); details: Brachyspira hyodysenteriae
Clostridium perfringens = assay: microbe, parasite or virus in culture

| Compound | MIC [1] [µg/mL] | MIC (Trueperella pyogenes) [µg/mL] | MIC (Phocaeicola vulgatus) [µg/mL] | MIC [2] [µg/mL] | ED50 (Escherichia coli [3]) [mg/kg] | MIC (Escherichia coli [4]) [µg/mL] | minimum concentration inducing gyrase-mediated DNA cleavage (Escherichia coli [5]) [µg/mL] | MIC [6] [µg/mL] | MIC (Pasteurella multocida [7]) [µg/mL] | ED50 (Pasteurella multocida [8]) [mg/kg] | MIC (Salmonella enterica) [µg/mL] | MIC (Staphylococcus aureus) [µg/mL] | MIC [9] [µg/mL] | MIC (Clostridium perfringens) [µg/mL] |
| --- | --- | --- | --- | --- | --- | --- | --- | --- | --- | --- | --- | --- | --- | --- |
| O=C(O)c1cn(C2CC2)c2cc(N3CCN4CCCC3C4)c(F)cc2c1=O (centres undefined) | 0.02 (≈ 0.0538 µM) | 3.13 (≈ 8.43 µM) | 0.78 (≈ 2.1 µM) | 0.78 (≈ 2.1 µM) | 0.31 | 0.05 (≈ 0.135 µM) | 0.78 | 0.02 (≈ 0.0538 µM) | 0.002 (≈ 0.00538 µM) | 0.15 | 0.05 (≈ 0.135 µM) | 0.1 (≈ 0.269 µM) | 0.2 (≈ 0.538 µM) | 0.2 (≈ 0.538 µM) |
| O=C(O)c1cn(-c2ccc(F)cc2)c2cc(N3CCN4CCCC3C4)c(F)cc2c1=O (centres undefined) | 0.05 (≈ 0.118 µM) | 3.13 (≈ 7.36 µM) | 0.39 (≈ 0.917 µM) | 1.56 (≈ 3.67 µM) | – | 0.1 (≈ 0.235 µM) | 0.78 | 0.05 (≈ 0.118 µM) | 0.01 (≈ 0.0235 µM) | – | 0.2 (≈ 0.47 µM) | 0.1 (≈ 0.235 µM) | 0.2 (≈ 0.47 µM) | 0.2 (≈ 0.47 µM) |
| CN1C2CC[C@@H]1CCN(c1cc3c(cc1F)c(=O)c(C(=O)O)cn3-c1ccc(F)cc1)C2 | 0.78 (≈ 1.77 µM) | > 3.13 | > 3.13 | > 1.56 | – | 1.56 (≈ 3.55 µM) | 0.19 | 1.56 (≈ 3.55 µM) | 0.2 (≈ 0.455 µM) | – | > 1.56 | 0.78 (≈ 1.77 µM) | 0.13 (≈ 0.296 µM) | 0.39 (≈ 0.887 µM) |
| O=C(O)c1cn(C2CC2)c2c(Cl)c(N3C[C@@H]4C[C@H]3CN4)c(F)cc2c1=O | 0.005 (≈ 0.0132 µM) | 0.39 (≈ 1.03 µM) | 0.1 (≈ 0.265 µM) | 0.39 (≈ 1.03 µM) | – | 0.02 (≈ 0.0529 µM) | 0.09 | 0.005 (≈ 0.0132 µM) | 0.005 (≈ 0.0132 µM) | – | 0.02 (≈ 0.0529 µM) | 0.2 (≈ 0.529 µM) | 1.56 (≈ 4.13 µM) | 0.1 (≈ 0.265 µM) |
| CCn1cc(C(=O)O)c(=O)c2cc(F)c(N3C[C@@H]4C[C@H]3CN4)cc21 | 0.39 (≈ 1.18 µM) | 3.13 (≈ 9.45 µM) | > 3.13 | 1.56 (≈ 4.71 µM) | – | 0.78 (≈ 2.35 µM) | 3.12 | 0.39 (≈ 1.18 µM) | 0.2 (≈ 0.604 µM) | – | 0.39 (≈ 1.18 µM) | > 1.56 | 1.56 (≈ 4.71 µM) | 0.39 (≈ 1.18 µM) |
| CN1C[C@@H]2C[C@H]1CN2c1cc2c(cc1F)c(=O)c(C(=O)O)cn2-c1ccc(F)cc1 | 0.1 (≈ 0.243 µM) | 3.13 (≈ 7.61 µM) | 1.56 (≈ 3.79 µM) | 1.56 (≈ 3.79 µM) | 0.94 | 0.2 (≈ 0.486 µM) | 1.56 | 0.1 (≈ 0.243 µM) | 0.02 (≈ 0.0486 µM) | 0.29 | 0.2 (≈ 0.486 µM) | 0.2 (≈ 0.486 µM) | 0.78 (≈ 1.9 µM) | 0.1 (≈ 0.243 µM) |
| O=C(O)c1cn(-c2ccc(F)cc2)c2cc(N3C[C@@H]4C[C@H]3CN4)c(F)cc2c1=O | 0.1 (≈ 0.252 µM) | 3.13 (≈ 7.88 µM) | 3.13 (≈ 7.88 µM) | > 1.56 | – | 0.1 (≈ 0.252 µM) | 1.56 | 0.1 (≈ 0.252 µM) | 0.02 (≈ 0.0503 µM) | – | 0.2 (≈ 0.503 µM) | 0.78 (≈ 1.96 µM) | 1.56 (≈ 3.93 µM) | 0.2 (≈ 0.503 µM) |
| C=Cn1cc(C(=O)O)c(=O)c2cc(F)c(N3CC[C@H]4CCC(C3)N4C)cc21 | 0.78 (≈ 2.1 µM) | > 3.13 | > 3.13 | 1.56 (≈ 4.2 µM) | – | 0.78 (≈ 2.1 µM) | 6.25 | 1.56 (≈ 4.2 µM) | 0.2 (≈ 0.538 µM) | – | 1.56 (≈ 4.2 µM) | 1.56 (≈ 4.2 µM) | 3.13 (≈ 8.43 µM) | 0.78 (≈ 2.1 µM) |
| C=Cn1cc(C(=O)O)c(=O)c2cc(F)c(N3C[C@H]4CC[C@@H](C3)N4C)cc21 | 0.2 (≈ 0.56 µM) | 3.13 (≈ 8.76 µM) | 6.25 (≈ 17.5 µM) | 12.5 (≈ 35 µM) | – | 0.78 (≈ 2.18 µM) | 0.39 | 0.39 (≈ 1.09 µM) | 0.1 (≈ 0.28 µM) | – | 0.78 (≈ 2.18 µM) | 0.2 (≈ 0.56 µM) | 1.56 (≈ 4.37 µM) | 0.78 (≈ 2.18 µM) |
| O=C(O)c1cn(-c2ccc(F)cc2F)c2c(F)c(N3C[C@@H]4C[C@H]3CN4)c(F)cc2c1=O | 0.02 (≈ 0.0462 µM) | 0.78 (≈ 1.8 µM) | 1.56 (≈ 3.6 µM) | 1.56 (≈ 3.6 µM) | – | 0.05 (≈ 0.115 µM) | 0.78 | 0.05 (≈ 0.115 µM) | 0.01 (≈ 0.0231 µM) | – | 0.1 (≈ 0.231 µM) | 0.39 (≈ 0.9 µM) | 3.13 (≈ 7.22 µM) | 0.2 (≈ 0.462 µM) |
